Data set [1] deals with Sortase A (Staphylococcus aureus), Q9S446 [UNDEFINED MUTATION]. Description: Covalent inhibition of Staphylococcus aureus SrtA delta N24 mutant expressed in Escherichia coli BL21 (DE3) assessed as reduction in IsdA (64 to 323 residues) transpeptidation incubated for 20 mins followed by 10 fold compound dilution by SDS-PAGE analysis.
For data set [2] the test system is unchanged. Description: Inhibition of SrtA delta N24 mutant in Staphylococcus aureus subsp. aureus str. Newman reduction in abundance of anchored SpA by FITC-labeled human IgG fluorescence based assay. An outline of the steps: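 Newman wild type and ΔsrtA were diluted 1:1000 in TSB and grown at 37 °C with inhibitor until A600 reached 1.0. Cells were PBS-washed, labelled with FITC-human IgG for 30 min at rt, and washed again before fluorescence was read. Triplicate wells, three independent experiments, unpaired two-tailed t-test.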

The test system is the same in data set [3]. Description: Covalent binding affinity to Staphylococcus aureus SrtA delta N24 mutant assessed as induction of m/z shift incubated for 12 hrs by ESI-LC/MS analysis. An outline of the steps:
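His-tagged SrtAΔN24 preincubated 12 hr with or without a 10-fold excess of compound. Diluted in 50% acetonitrile / 0.2% formic acid, run on a C8 column with a 10–90% acetonitrile gradient over 11 min, then ESI-TOF MS. MTSET served as the covalent reference.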

Data set [4] has the same test system. Description: Inhibition of SrtA delta N24 mutant in Staphylococcus aureus subsp. aureus str. Newman reduction in abundance of anchored SpA by Western blot analysis. An outline of the steps:
(§1)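 Newman was diluted 1:1000 and grown at 37 °C with inhibitor to A600 3.0. Cells were PBS-washed and digested with lysozyme for 30 min at 37 °C. Protoplasts were removed and the supernatant (cell wall fraction) was separated by SDS-PAGE and immunoblotted for SpA, with ClpP as the loading control. Three independent experiments.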

Data set [5] deals with Staphylococcus aureus. Description: Antibiofilm activity against Staphylococcus aureus subsp. aureus str. Newman assessed as reduction in biofilm biomass at 25 to 100 uM incubated for 18 hrs by Crystal violet staining assay. Type of data set: functional, organism-based. An outline of the steps: (§2)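 Overnight culture diluted 1:100 in TSB, plated in quadruplicate with inhibitor, and held static at 37 °C for 18 hr. Wells rinsed with PBS, and the dried, fixed biofilm stained with 0.1% crystal violet for 15 min. Stain dissolved in 30% acetic acid and absorbance read at 595 nm. Three independent experiments.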

For data set [6], the target named is T1, Sortase A (Staphylococcus aureus, UniProt Q9S446, DELTAN24). Description: Inhibition of Staphylococcus aureus SrtA delta N24 mutant expressed in Escherichia coli BL21 (DE3) assessed as reduction in IsdA (64 to 323 residues) transpeptidation incubated for 20 mins by SDS-PAGE analysis. An outline of the steps:
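His-tagged SrtAΔN24 (100 µg) was preincubated 20 min at rt with compound (1–25 µM) in 50 mM Tris-HCl pH 7.5, 150 mM NaCl, 5 mM CaCl2. IsdA64-323 (150 µg) and 3 mM Gly3 were then added for 1.5 hr at 37 °C. […] Three independent experiments.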

Data set [7] concerns Sortase A (Staphylococcus aureus), Q9S446 [UNDEFINED MUTATION]. Kind of data set: Time dependent inhibition of Staphylococcus aureus SrtA delta N24 mutant expressed in Escherichia coli BL21 (DE3) assessed as reduction in IsdA (64 to 323 residues) transpeptidation by SDS-PAGE analysis.
Data set [8] in a line: Solubility in PBS in presence of 1% DMSO by LC/MS analysis. In kind it is physicochemical. The settings on record: PBS with 1% DMSO.
Data set [9] concerns Sortase A (Staphylococcus aureus), Q9S446 [UNDEFINED MUTATION]. Kind of data set: Reversible inhibition of Staphylococcus aureus SrtA delta N24 mutant expressed in Escherichia coli BL21 (DE3) assessed as reduction in IsdA (64 to 323 residues) transpeptidation incubated for 20 mins followed by 10 fold compound dilution by SDS-PAGE analysis.
The target in data set [10] is T1, Sortase A. Kind of data set: Inhibition of Staphylococcus aureus SrtA delta N24 mutant expressed in Escherichia coli BL21 (DE3) using Abz-LPATG-Dnp substrate incubated for 20 mins by FRET-based assay. An outline of the steps: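 His-tagged SrtAΔN24 (1 µM) was preincubated 20 min at rt with compound (0.2–100 µM) in 50 mM Tris-HCl pH 7.5, 150 mM NaCl, 5 mM CaCl2. Abz-LPATG-Dnp was added at 10 µM and fluorescence (ex 309 / em 420 nm) was read each minute for 20 min. IC50 came from a sigmoidal fit. Technical triplicates, three independent experiments.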

In data set [11] the test system is Staphylococcus aureus. Description: Antibacterial activity against Staphylococcus aureus subsp. aureus str. Newman assessed as reduction in bacterial growth incubated for 24 hrs. In kind it is functional. An outline of the steps:
(§3)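 Overnight culture diluted 1:1000 in TSB, grown to A600 0.6-0.8, then diluted 1:400 in TSB. Aliquots incubated with the compound at a range of concentrations. A600 read every 1 hr for 24 hr to build growth curves. Technical triplicates per point; three independent experiments.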

Data set [12] relates to Sortase A (Staphylococcus aureus), Q9S446 [UNDEFINED MUTATION]. Kind of data set: Inhibition of Staphylococcus aureus SrtA delta N24 mutant expressed in Escherichia coli BL21 (DE3) using Abz-LPATG-Dnp substrate incubated for 20 mins in presence of 0.01% v/v Triton X-100 by FRET-based assay.
Data set [13] has the same test system. Kind of data set: Binding affinity to Staphylococcus aureus SrtA delta N24 mutant expressed in Escherichia coli BL21 (DE3 assessed as attenuation of NMR signals by CPMG-NMR analysis. An outline of the steps: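 NMR titration in 20 mM sodium phosphate pH 7.4, 100 mM NaCl, 2% DMSO, at 25 °C on a 600 MHz spectrometer with a cryoprobe.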
Data set [14] has the same test system. Kind of data set: Effect on structural folding of Staphylococcus aureus SrtA delta N24 mutant expressed in Escherichia coli BL21 (DE3 assessed as induction of gross structural perturbations by CD spectroscopy. An outline of the steps:
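SrtAΔN24 at 10 µM was incubated with compound dissolved in methanol, and CD spectra were recorded. Two independent experiments.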

The subject of data set [15] is Staphylococcus aureus. Kind of data set: Antibiofilm activity against Staphylococcus aureus subsp. aureus USA300 assessed as reduction in biofilm formation at 25 to 100 uM incubated for 18 hrs by Crystal violet staining assay. Type of data set: functional, organism-based. An outline of the steps:
as §2

The nature of data set [16]: Cmax in mouse at 10 mg/kg, ip administered as single dose. In kind it is ADME, organism-based. Also noted: dose 10 mg/kg, route intraperitoneal. Conditions: in vivo.
Data set [17] has as its system Staphylococcus aureus. Description: Antibacterial activity against Staphylococcus aureus subsp. aureus str. Newman assessed as reduction in bacterial growth at 200 uM incubated for 24 hrs. In kind it is functional, organism-based. An outline of the steps: as §3
The subject of data set [18] is Staphylococcus aureus. Kind of data set: Antibacterial activity against Staphylococcus aureus subsp. aureus USA300 infected in BALB/c mouse model of systemic infection assessed as prolongation of time to death at 40 mg/kg/day, ip for 10 days. Type of data set: functional, organism-based. An outline of the steps: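 BALB/c females, 6 weeks old, n = 10. USA300 grown 3 hr at 37 °C from a 1:1,000 dilution of overnight culture, washed, suspended in PBS. Compound suspended in ddH2O with 4% Tween 80 and 4% DMSO, given i.p. at 40 mg/kg every 24 hr; saline placebo. Mice challenged periorbitally 4 hr after the first dose. Survival followed over 10 days.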

Data set [19] concerns Sortase A (Staphylococcus aureus), Q9S446 [UNDEFINED MUTATION]. Kind of data set: Inhibition of SrtA delta N24 mutant in Staphylococcus aureus subsp. aureus str. Newman reduction in abundance of anchored SpA at 50 to 200 uM by Western blot analysis. An outline of the steps:
as §1
(In western blotting, separated proteins are transferred to a membrane and probed.)

Data set [20] deals with Staphylococcus aureus. Kind of data set: Antibacterial activity against Staphylococcus aureus subsp. aureus USA300 infected in BALB/c mouse model of systemic infection assessed as mouse survival at 40 mg/kg/day, ip for 10 days. Type of data set: functional. Conditions: 240 h. An outline of the steps: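 BALB/c females, 6 weeks old, n = 10. Drug suspended in ddH2O with 4% Tween 80 and 4% DMSO, given i.p. at 40 mg/kg every 24 hr. Saline was the placebo. Challenge by periorbital injection of USA300 4 hr after the first dose, about 1 × 10^8 CFU (lethal). Survival was followed for 10 days.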

For data set [21], the system named is Staphylococcus aureus. Kind of data set: Effect on cell growth of Staphylococcus aureus subsp. aureus USA300 at 150 ug/ml. In kind it is organism-based. An outline of the steps: as §3

The structures appear in SMILES notation. The source made the active and inactive calls. The rule behind the calls is not given here. Bounds are passed on as bounds.

Regarding `C[N+](C)(C)CCSS(C)(=O)=O`, the inhibition entry in data set [1], in data set [2] and in [4] was “Active” each time. Moreover, the Activity in data set [3] turned out to be 120 Da.

Take `Cc1noc(C)c1-n1sc(=O)n(Cc2ccccc2)c1=O`: the result in data set [5] was Active. The IC50 (as a rule, the midpoint of a concentration-inhibition curve) in data set [6] was found to be 4.6 µM; in [10], 800 nM. For the same compound, in data set [2], the inhibition result is “Dose-dependent effect”. The outcome in data set [3] and in [14] was inactive. In addition, the TDI result in data set [7] was “inactive”. In data set [8], the solubility (in general, how much of the substance goes into solution per volume) turned out to be 144 µg/mL. In addition, the inhibition entry in [9] and in [12] was “Active” in each case. Also, the minimal inhibitory concentration (MIC) (in general, the lowest concentration that inhibits growth of the organism) in data set [11] is greater than 100 µg/mL. Besides, the Activity result in data set [13] was “Dose-dependent effect”.

Regarding `O=c1sn(-c2cccc3ccccc23)c(=O)n1Cc1ccccc1` [TIDEGLUSIB], the result in [5], in data set [15] and in data set [18] was Active. The IC50 amounted to 5.9 µM in [6] and 600 nM in data set [10]. Further, in [2], the inhibition entry is “Dose-dependent effect”. Besides, the outcome in data set [3] and in data set [14] was inactive. Moreover, the peak level in data set [16] (Cmax) was 137 ng/mL. Also, in data set [7], the TDI entry is “inactive”. Besides, in data set [8], the solubility amounted to 11 µg/mL. The inhibition result in data set [9], in [17], in [19] and in data set [12] was “Active” in each case. Also, the MIC in [11] was greater than 100 µg/mL. The survival at 40 mg/kg/day in data set [20] was 40%. The Activity entry in data set [21] is recorded as “Non-Toxic”.

The values above are taken from ChEMBL document CHEMBL4619779, “Tideglusib and Its Analogues As Inhibitors of Staphylococcus aureus SrtA” (J Med Chem, 2020).
